In ChEMBL document CHEMBL1938375, “Design, synthesis and biological evaluation of pyrazole derivatives as potential multi-kinase inhibitors in hepatocellular carcinoma” (Eur J Med Chem, 2012):
Active and inactive are the calls of the source. The rule behind the calls is not given here.

Columns and labels:
[1] = biological target: RAC-alpha serine/threonine-protein kinase (Homo sapiens) (UniProt P31749); test: Inhibition of AKT phosphorylation in human SNU449 cells at 100 uM after 72 hrs by Western blotting relative to beta-actin; format: cell-based; settings: SNU-449
In short: (§1)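 Western blot for P-AKT in SNU449 cells treated at 25, 50 and 100 for 48 h and 72 h, with DMSO-treated cells as control. Bands were quantified as the P-AKT to β-actin ratio.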

[2] = biological target: RAC-alpha serine/threonine-protein kinase (Homo sapiens) (UniProt P31749); test: Inhibition of AKT phosphorylation in human SNU449 cells at 25 uM after 48 hrs by Western blotting relative to beta-actin; format: cell-based; settings: SNU-449; in short: as §1
[3] = biological target: RAC-alpha serine/threonine-protein kinase (Homo sapiens) (UniProt P31749); test: Inhibition of AKT in human SNU449 cells assessed as phosphorylated MDM2 level at 50 uM after 72 hrs by Western blotting relative to beta-actin; settings: SNU-449
[4] = biological target: RAC-alpha serine/threonine-protein kinase (Homo sapiens) (UniProt P31749); test: Inhibition of AKT in human SNU449 cells assessed as phosphorylated […] level at 50 uM after 72 hrs by Western blotting relative to beta-actin; format: cell-based; settings: SNU-449
SNU-449 [5] = test: Effect on p27 expression in human SNU449 cells at 50 uM after 72 hrs by Western blotting relative to beta-actin; format: functional
In short: (§2)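 Western blots in SNU449 cells treated at a single intermediate level for 72 h, with DMSO as control. Blots probed cyclin D1, p21, p27 and p53. Band intensities were given as the ratio of protein to β-actin.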

[6] = biological target: RAC-alpha serine/threonine-protein kinase (Homo sapiens) (UniProt P31749); test: Inhibition of AKT in human SNU449 cells assessed as total MDM2 protein level at 50 uM after 72 hrs by Western blotting relative to beta-actin; settings: SNU-449
SNU-449 [7] = test: Cytotoxicity against human SNU449 cells at 50 uM after 48 hrs; format: functional, cell-based
In short: (§3)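 Trypan blue exclusion counts on SNU449 cells grown in RPMI 1640 with 10% FBS and antibiotics. Compounds came from 10 mM DMSO stocks, diluted and tested at 50, 100 and 150 for 48 and 72 h in triplicate, with DMSO as control. Viable cells were counted in a Burker chamber. IC50 was derived from percentage viable cells relative to control.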

[8] = biological target: RAC-alpha serine/threonine-protein kinase (Homo sapiens) (UniProt P31749); test: Inhibition of AKT in human SNU449 cells assessed as phosphorylated ERK1/2 level at 50 uM after 72 hrs by Western blotting relative to beta-actin; format: cell-based; settings: SNU-449
In short: (§4)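 Western blots in SNU449 cells treated at a single intermediate level for 48 and 72 h, with DMSO as control. Blots probed P-ERK1/2, P-GSK-3β (Ser-9) and P-RpS6. Band intensities were given as the ratio of phosphoprotein to β-actin.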

[9] = biological target: RAC-alpha serine/threonine-protein kinase (Homo sapiens) (UniProt P31749); test: Inhibition of AKT phosphorylation in human SNU449 cells at 25 uM after 72 hrs by Western blotting relative to beta-actin; format: cell-based; settings: SNU-449; in short: as §1
[10] = biological target: RAC-alpha serine/threonine-protein kinase (Homo sapiens) (UniProt P31749); test: Inhibition of AKT in human SNU449 cells assessed as phosphorylated ERK1/2 level at 50 uM after 48 hrs by Western blotting relative to beta-actin; format: cell-based; settings: SNU-449; in short: as §4
SNU-449 [11] = test: Cell cycle arrest in human SNU449 cells assessed as accumulation at G1 phase at 100 uM after 48 to 72 hrs using […]propidium iodide staining by flow cytometric analysis; format: functional, cell-based
[12] = biological target: RAC-alpha serine/threonine-protein kinase (Homo sapiens) (UniProt P31749); test: Inhibition of AKT in human SNU449 cells assessed as phosphorylated GSK3-beta level at 50 uM after 72 hrs by Western blotting relative to beta-actin; format: cell-based; settings: SNU-449; in short: as §4
[13] = biological target: RAC-alpha serine/threonine-protein kinase (Homo sapiens) (UniProt P31749); test: Inhibition of AKT phosphorylation in human SNU449 cells at 50 uM after 48 hrs by Western blotting relative to beta-actin; format: cell-based; settings: SNU-449; in short: as §1
SNU-449 [14] = test: Up-regulation of p21 expression in human SNU449 cells at 50 uM after 72 hrs by Western blotting relative to beta-actin; format: functional; in short: as §2
[15] = biological target: RAC-alpha serine/threonine-protein kinase (Homo sapiens) (UniProt P31749); test: Inhibition of AKT phosphorylation in human SNU449 cells at 50 uM after 72 hrs by Western blotting relative to beta-actin; format: cell-based; settings: SNU-449; in short: as §1
SNU-449 [16] = test: Cytotoxicity against human SNU449 cells at 50 uM after 72 hrs; format: functional, cell-based; in short: as §3
[17] = biological target: RAC-alpha serine/threonine-protein kinase (Homo sapiens) (UniProt P31749); test: Inhibition of AKT in human SNU449 cells assessed as phosphorylated RpS6 level at 50 uM after 72 hrs by Western blotting relative to beta-actin; format: cell-based; settings: SNU-449; in short: as §4
[18] = biological target: RAC-alpha serine/threonine-protein kinase (Homo sapiens) (UniProt P31749); test: Inhibition of AKT in human SNU449 cells assessed as beta-catenin level at 50 uM after 48 hrs by Western blotting relative to beta-actin; settings: SNU-449
SNU-449 [19] = test: Cytotoxicity against human SNU449 cells after 72 hrs; format: functional, cell-based; settings: SNU-449, 72 h; in short: as §3
SNU-449 [20] = test: Cytotoxicity against human SNU449 cells after 48 hrs; format: functional, cell-based; settings: SNU-449, 48 h; in short: as §3
SNU-449 [21] = test: Induction of apoptosis in human SNU449 cells at 50 to 100 uM after 72 hrs using annexin V/propidium iodide staining by flow cytometric analysis; format: functional, cell-based
In short: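 SNU449 cells were treated at two compound levels for 72 h, with DMSO as control. Apoptosis was detected by Annexin V/propidium iodide staining and flow cytometry, following the kit instructions. Values are averages ± SD.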

SNU-449 [22] = test: Cell cycle arrest in human SNU449 cells assessed as decrease in S phase at 100 uM after 48 to 72 hrs using […]propidium iodide staining by flow cytometric analysis
SNU-449 [23] = test: Up-regulation of p53 expression in human SNU449 cells at 50 uM after 72 hrs by Western blotting relative to beta-actin; format: functional; in short: as §2
[24] = biological target: RAC-alpha serine/threonine-protein kinase (Homo sapiens) (UniProt P31749); test: Inhibition of AKT phosphorylation in human SNU449 cells at 100 uM after 48 hrs by Western blotting relative to beta-actin; format: cell-based; settings: SNU-449; in short: as §1
[25] = biological target: RAC-alpha serine/threonine-protein kinase (Homo sapiens) (UniProt P31749); test: Inhibition of AKT in human SNU449 cells assessed as phosphorylated GSK3-beta level at 50 uM after 48 hrs by Western blotting relative to beta-actin; format: cell-based; settings: SNU-449; in short: as §4
SNU-449 [26] = test: Decrease of cyclin D1 level in human SNU449 cells at 50 uM after 72 hrs by Western blotting relative to beta-actin; format: functional; in short: as §2
[27] = biological target: RAC-alpha serine/threonine-protein kinase (Homo sapiens) (UniProt P31749); test: Inhibition of AKT in human SNU449 cells assessed as phosphorylated RpS6 level at 50 uM after 48 hrs by Western blotting relative to beta-actin; format: cell-based; settings: SNU-449; in short: as §4
SNU-449 [28] = test: Cell cycle arrest in human SNU449 cells assessed as accumulation at G1 phase at 25 uM after 48 to 72 hrs using […]propidium iodide staining by flow cytometric analysis; format: functional, cell-based
SNU-449 [29] = test: Cell cycle arrest in human SNU449 cells assessed as accumulation at G1 phase at 50 uM after 72 hrs using […]propidium iodide staining by flow cytometric analysis; format: functional, cell-based

Chain of RAC-alpha serine/threonine-protein kinase (Homo sapiens) (P31749 whole entry): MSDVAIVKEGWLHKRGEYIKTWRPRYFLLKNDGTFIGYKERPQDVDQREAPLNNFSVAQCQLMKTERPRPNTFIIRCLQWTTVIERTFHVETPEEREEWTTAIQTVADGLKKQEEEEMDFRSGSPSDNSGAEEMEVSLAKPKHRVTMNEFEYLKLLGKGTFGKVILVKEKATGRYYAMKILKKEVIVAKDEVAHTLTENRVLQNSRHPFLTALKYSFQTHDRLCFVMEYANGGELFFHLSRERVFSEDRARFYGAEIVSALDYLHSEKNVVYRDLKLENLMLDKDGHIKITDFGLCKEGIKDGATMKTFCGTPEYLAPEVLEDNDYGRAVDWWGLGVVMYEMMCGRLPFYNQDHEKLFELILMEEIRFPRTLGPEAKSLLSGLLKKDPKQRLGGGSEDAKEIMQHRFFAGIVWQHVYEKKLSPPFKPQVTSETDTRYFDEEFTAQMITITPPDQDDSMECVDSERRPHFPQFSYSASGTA

Row | Ratio [1] | Ratio [2] | Ratio [3] | Ratio [4] | Ratio [6] | Ratio [8] | Ratio [9] | Ratio [10] | Ratio [12] | Ratio [13] | Ratio [15] | Ratio [17] | Ratio [18] | SMILES | Ratio (SNU-449 [5]) | Activity (SNU-449 [7]) | Activity (SNU-449 [11]) | Ratio (SNU-449 [14]) | Activity (SNU-449 [16]) | IC50 (SNU-449 [19]) [µM] | IC50 (SNU-449 [20]) [µM] | further results
1 | 0.5 | 1.2 | 0.4 | 0.75 | 1.3 | 1.1 | 2.2 | 1.5 | 0.93 | 0.26 | 0.32 | 0.29 | 0.57 | Cc1cccc(-c2cc(C(=O)Nc3ccc(N)cc3)n(-c3ccc(N)cc3)n2)c1C | 0.95 | Active | Active | 4.6 | Active | < 50 | < 100 | Activity (SNU-449 [21]): Active; Activity (SNU-449 [22]): Active; Ratio (SNU-449 [23]): 1.4; Ratio [24]: 0.07; Ratio [25]: 0.18; Ratio (SNU-449 [26]): 0.39; Ratio [27]: 0.5; Activity (SNU-449 [28]): Active
2 | 0.64 | 1.1 | 0.65 | 0.46 | 1.4 | 0.91 | 1.9 | 2 | 0.6 | 0.58 | 0.53 | 0.49 | 0.41 | Cc1cccc(NC(=O)c2cc(C(=O)Nc3ccc(N)cc3)n(-c3ccc(N)cc3)n2)c1C | 1.2 | Active | Active | 4.6 | Active | 50 | 150 | Activity (SNU-449 [21]): Active; Activity (SNU-449 [22]): Active; Ratio (SNU-449 [23]): 1.3; Ratio [24]: 0.39; Ratio [25]: 0.48; Ratio (SNU-449 [26]): 0.67; Ratio [27]: 0.64; Activity (SNU-449 [29]): Active
